Source: ChEMBL document CHEMBL1123780, “2'-Fluorinated arabinonucleosides of 5-(2-haloalkyl)uracil: synthesis and antiviral activity” (1987)
Values after ≈ are worked out from the molar mass of the structure shown.

What was measured:
[1] = Antiviral activity against HSV-1 (KOS) in Primary Rabbit Kidney (PRK) cells; assay type: functional; details: Oryctolagus cuniculus
Vero [2] = test: Antiviral activity against HSV-1 (Brand) in Vero cells; assay type: functional; details: Chlorocebus sabaeus
Procedure, shortened: (§1)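 CPE inhibition: serial 3-fold compound dilutions in E-MEM, then virus and cell suspension (E-MEM plus 15% fetal calf serum) added together. Cell input set for a confluent monolayer in 1-2 days, virus input for 90-100% CPE in infected controls at 3 days. Plates then fixed and stained, and CPE estimated against infected untreated controls. Uninfected compound-treated cells included.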

[3] = Antiviral activity against HSV-2 (G) in Primary Rabbit Kidney (PRK) cells; assay type: functional; details: Oryctolagus cuniculus
HEp-2 [4] = test: Proliferation of Hep-2 cells by propagation on day 4 by measuring optical density (absorbance) at 330 ug/mL; assay type: functional, Homo sapiens
Procedure, shortened: (§2)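 Cells were suspended in medium with compound and seeded at low density in 24-well dishes (Vero 5×10^4, HEp-2 1×10^5 cells/well), four wells per condition, and grown 4 days. Cells were stained with 0.01% neutral red in PBS for 2 h at 37 °C, washed, dried, and dissolved in ethanol/0.1 M NaH₂PO₄ (1:1). OD was read at 546 nm, taken as proportional to cell number.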

Vero [5] = test: Proliferation of Vero cells by propagation on day 4 by measuring optical density (absorbance) at 330 ug/mL; assay type: functional, Chlorocebus sabaeus; procedure, shortened: as §2
HEp-2 [6] = test: Antiviral activity against HSV-2 (K979) in human epithelial (Hep-2) cells; assay type: functional; procedure, shortened: as §1
HEp-2 [7] = test: Proliferation of Hep-2 cells by propagation on day 4 by measuring optical density (absorbance) at 100 ug/mL; assay type: functional, Homo sapiens; procedure, shortened: as §2
HEp-2 [8] = test: Proliferation of Hep-2 cells by propagation on day 4 by measuring optical density (absorbance) at 30 ug/mL; assay type: functional, Homo sapiens; procedure, shortened: as §2
HEp-2 [9] = test: Antiviral activity against HSV-1 (Brand) in human epithelial (Hep-2) cells; assay type: functional; procedure, shortened: as §1
[10] = Antiviral activity against VZV (Ellen) in human lung fibroblast (HLF-1) cells; assay type: functional
Vero [11] = test: Proliferation of Vero cells by propagation on day 4 by measuring optical density (absorbance) at 100 ug/mL; assay type: functional, Chlorocebus sabaeus; procedure, shortened: as §2
Vero [12] = test: Proliferation of Vero cells by propagation on day 4 by measuring optical density (absorbance) at 30 ug/mL; assay type: functional, Chlorocebus sabaeus; procedure, shortened: as §2
Vero [13] = test: Antiviral activity against HSV-2 (K979) in Vero cells; assay type: functional; details: Chlorocebus sabaeus; procedure, shortened: as §1

| Compound | MIC [1] | MIC (Vero [2]) | MIC [3] | Control (HEp-2 [4]) | Control (Vero [5]) | MIC (HEp-2 [6]) | Control (HEp-2 [7]) | Control (HEp-2 [8]) | MIC (HEp-2 [9]) | MIC [10] | Control (Vero [11]) | Control (Vero [12]) | MIC (Vero [13]) |
| --- | --- | --- | --- | --- | --- | --- | --- | --- | --- | --- | --- | --- | --- |
| O=c1[nH]c(=O)n([C@@H]2O[C@H](CO)[C@@H](O)[C@@H]2F)cc1I [FIALURIDINE] | 0.02 µg/mL (≈ 0.0538 µM) | 0.01 µg/mL (≈ 0.0269 µM) | 0.02 µg/mL (≈ 0.0538 µM) | 0% | 0% | 0.1 µg/mL (≈ 0.269 µM) | 13% | 49% | 0.01 µg/mL (≈ 0.0269 µM) | 0.003 µg/mL (≈ 0.00806 µM) | 6% | 37% | 0.1 µg/mL (≈ 0.269 µM) |
| Cc1cn([C@@H]2O[C@H](CO)[C@@H](O)[C@@H]2F)c(=O)[nH]c1=O [5-METHYL-2'-FLUOROARAURACIL] | 0.04 µg/mL (≈ 0.154 µM) | 0.03 µg/mL (≈ 0.115 µM) | 0.02 µg/mL (≈ 0.0769 µM) | 0% | 0% | 0.1 µg/mL (≈ 0.384 µM) | 3% | 36% | 0.3 µg/mL (≈ 1.15 µM) | 0.001 µg/mL (≈ 0.00384 µM) | 6% | 7% | 0.3 µg/mL (≈ 1.15 µM) |
| O=c1[nH]c(=O)n([C@@H]2O[C@H](CO)[C@@H](O)[C@@H]2F)cc1CCF | 0.2 µg/mL (≈ 0.684 µM) | 0.03 µg/mL (≈ 0.103 µM) | 0.2 µg/mL (≈ 0.684 µM) | 72% | 90% | 0.1 µg/mL (≈ 0.342 µM) | 105% | 113% | 0.03 µg/mL (≈ 0.103 µM) | 0.03 µg/mL (≈ 0.103 µM) | 87% | 98% | 0.3 µg/mL (≈ 1.03 µM) |
| NC1=NC(=O)C2N=CN(COCCO)C2=N1 (stereo not drawn) | 0.06 µg/mL (≈ 0.266 µM) | 0.003 µg/mL (≈ 0.0133 µM) | 0.04 µg/mL (≈ 0.178 µM) | 41% | 56% | 3 µg/mL (≈ 13.3 µM) | 78% | 89% | 1 µg/mL (≈ 4.44 µM) | – | 73% | 77% | 1 µg/mL (≈ 4.44 µM) |
| O=c1[nH]c(=O)n([C@H]2C[C@H](O)[C@@H](CO)O2)cc1I [IDOXURIDINE] | 0.2 µg/mL (≈ 0.565 µM) | 0.1 µg/mL (≈ 0.282 µM) | 0.91 µg/mL (≈ 2.57 µM) | 0% | 16% | 0.3 µg/mL (≈ 0.847 µM) | 20% | 61% | 0.3 µg/mL (≈ 0.847 µM) | 10 µg/mL (≈ 28.2 µM) | 34% | 61% | 1 µg/mL (≈ 2.82 µM) |
| O=c1[nH]c(=O)n([C@H]2C[C@H](O)[C@@H](CO)O2)cc1/C=C/Br [BRIVUDINE] | 0.007 µg/mL (≈ 0.021 µM) | 0.001 µg/mL (≈ 0.003 µM) | 2.3 µg/mL (≈ 6.9 µM) | 31% | 55% | 3 µg/mL (≈ 9.01 µM) | 68% | 79% | 0.01 µg/mL (≈ 0.03 µM) | 0.001 µg/mL (≈ 0.003 µM) | 71% | 74% | 30 µg/mL (≈ 90.1 µM) |
| Nc1nc(=O)n([C@@H]2O[C@H](CO)[C@@H](O)[C@H]2F)cc1I | 0.02 µg/mL (≈ 0.0539 µM) | 0.01 µg/mL (≈ 0.0269 µM) | 0.03 µg/mL (≈ 0.0808 µM) | 13% | 24% | 0.03 µg/mL (≈ 0.0808 µM) | 32% | 64% | 0.01 µg/mL (≈ 0.0269 µM) | 0.01 µg/mL (≈ 0.0269 µM) | 43% | 68% | 0.1 µg/mL (≈ 0.269 µM) |
| O=c1[nH]c(=O)n([C@@H]2O[C@H](CO)[C@@H](O)[C@@H]2F)cc1CCCl | 0.3 µg/mL (≈ 0.972 µM) | 0.3 µg/mL (≈ 0.972 µM) | 2 µg/mL (≈ 6.48 µM) | 68% | 63% | 1 µg/mL (≈ 3.24 µM) | 107% | 116% | 0.1 µg/mL (≈ 0.324 µM) | 0.1 µg/mL (≈ 0.324 µM) | 74% | 75% | 10 µg/mL (≈ 32.4 µM) |
| O=c1[nH]c(=O)n([C@H]2C[C@H](O)[C@@H](CO)O2)cc1CCCl | 0.14 µg/mL (≈ 0.482 µM) | 0.01 µg/mL (≈ 0.0344 µM) | 2.1 µg/mL (≈ 7.22 µM) | 86% | 82% | 3 µg/mL (≈ 10.3 µM) | 99% | 104% | 0.03 µg/mL (≈ 0.103 µM) | 0.01 µg/mL (≈ 0.0344 µM) | 91% | 84% | 30 µg/mL (≈ 103 µM) |
| O=c1[nH]c(=O)n(C2O[C@H](CO)[C@@H](O)[C@@H]2O)cc1CCCl (stereo partly drawn) | – | 30 µg/mL (≈ 97.8 µM) | – | – | – | 100 µg/mL (≈ 326 µM) | – | – | 30 µg/mL (≈ 97.8 µM) | – | – | – | 100 µg/mL (≈ 326 µM) |
| O=c1[nH]c(=O)n([C@H]2C[C@H](O)[C@@H](CO)O2)cc1CCF | 0.58 µg/mL (≈ 2.11 µM) | 0.1 µg/mL (≈ 0.365 µM) | 1.5 µg/mL (≈ 5.47 µM) | 60% | 71% | 1 µg/mL (≈ 3.65 µM) | 86% | 97% | 0.03 µg/mL (≈ 0.109 µM) | 3 µg/mL (≈ 10.9 µM) | 97% | 94% | 3 µg/mL (≈ 10.9 µM) |
